Reference: ChEMBL document CHEMBL1126074, “(+-)-carbocyclic 5'-nor-2'-deoxyguanosine and related purine derivatives: synthesis and antiviral properties” (1992)
Converted amounts (≈) assume the structure as drawn.

Key:
Type in all cases: functional
[1] = Concentration required to cause a microscopically detectable alteration of normal ESM cell morphology.; settings: Homo sapiens
[2] = Concentration required to reduce HSV-1 thymidine kinase deficient (TK-)(VMW 1837) induced cytopathogenicity in by 50% ESM(embryonic skin muscle) cell cultures.; settings: Homo sapiens
How it was run: (§1)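 Embryonic skin muscle (ESM) cell cultures were infected at a virus input of 100 CCID50, where 1 CCID50 is the infective dose for 50% of cultures. Endpoint: concentration reducing virus-induced cytopathogenicity by 50%.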

[3] = Concentration required to reduce HSV-2(G) induced cytopathogenicity by 50% in ESM(embryonic skin muscle) cell cultures.; settings: Homo sapiens; how it was run: as §1
[4] = Concentration required to reduce vaccinia virus(VV) induced cytopathogenicity by 50% in ESM(embryonic skin muscle) cell cultures.; settings: Homo sapiens; how it was run: as §1
[5] = Concentration required to reduce HSV-1(KOS) induced cytopathogenicity by 50% in ESM(embryonic skin muscle) cell cultures.; settings: Homo sapiens; how it was run: as §1
[6] = Concentration required to reduce vesicular stomatitis virus(VSV) induced cytopathogenicity by 50% in ESM(embryonic skin muscle) cell cultures.; settings: Homo sapiens; how it was run: as §1
[7] = tested on: HEL; experiment: Concentration required to reduce varicella zoster virus (VZV)YS-TK-PFU plaque formation by 50% in human embryonic lung (HEL) cell cultures.
[8] = Concentration required to reduce HSV-1 thymidine kinase deficient (TK-)(B2006) induced cytopathogenicity by 50% in ESM(embryonic skin muscle) cell cultures.; settings: Homo sapiens; how it was run: as §1
[9] = tested on: HEL; experiment: Concentration required to reduce varicella zoster virus(VZV)OKA plaque formation by 50% at 20 plaque forming units(PFU) in human embryonic lung (HEL) cell cultures.
[10] = tested on: HEL; experiment: Concentration required to reduce VZV-YS/R-TK- plaque formation by 50% in human embryonic lung (HEL) cell cultures.
[11] = tested on: HEL; experiment: Concentration required to reduce VZV-07/1-TK- plaque formation by 50% in human embryonic lung (HEL) cell cultures.
[12] = tested on: HEL; experiment: Concentration required to reduce human embryonic lung (HEL) cell growth by 50%.; settings: read-out: MCC
[13] = tested on: HEL; experiment: Concentration required to reduce CMV (Davis) plaque formation by 50% at 100 plaque forming units(PFU) in human embryonic lung (HEL) cell cultures.
How it was run: (§2)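 Human embryonic lung (HEL) cell cultures were infected with 20 or 100 plaque forming units of CMV, as specified per column. Endpoint: concentration reducing plaque formation by 50%.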

[14] = tested on: HEL; experiment: Concentration required to reduce CMV(Davis) plaque formation by 50% at 20 plaque forming units(PFU) in human embryonic lung (HEL) cell cultures.; how it was run: as §2
[15] = tested on: HEL; experiment: Concentration required to reduce CMV(AD-169) plaque formation by 50% in human embryonic lung (HEL) cell cultures.; how it was run: as §2

Row | SMILES | MCC [1] | MIC [2] | MIC [3] | MIC [4] | MIC [5] | MIC [6] | MIC [7] | MIC [8] | MIC [9] | MIC [10] | MIC [11] | CC50 (50% cell growth inhibitory concentration) [12] | MIC [13] | MIC [14] | MIC [15]
1 | O=c1[nH]c(=O)n([C@H]2C[C@H](O)[C@@H](CO)O2)cc1/C=C/Br [BRIVUDINE] | > 400 µg/mL | 10 µg/mL (≈ 30 µM) | 10 µg/mL (≈ 30 µM) | 1 µg/mL (≈ 3 µM) | 0.07 µg/mL (≈ 0.21 µM) | > 400 µg/mL | 0.0007 µg/mL (≈ 0.0021 µM) | 100 µg/mL (≈ 300 µM) | 0.001 µg/mL (≈ 0.003 µM) | > 10 µg/mL | > 10 µg/mL | – | – | – | –
2 | Nc1nc(O)c2ncn([C@H]3C[C@@H](O)[C@@H](O)C3)c2n1 | > 400 µg/mL | 150 µg/mL (≈ 597 µM) | 300 µg/mL (≈ 1190 µM) | 300 µg/mL (≈ 1190 µM) | 300 µg/mL (≈ 1190 µM) | > 400 µg/mL | 91 µg/mL (≈ 362 µM) | 300 µg/mL (≈ 1190 µM) | 90 µg/mL (≈ 358 µM) | 192 µg/mL (≈ 764 µM) | 164 µg/mL (≈ 653 µM) | 196 µg/mL (≈ 780 µM) | 250 µg/mL (≈ 995 µM) | 270 µg/mL (≈ 1070 µM) | 250 µg/mL (≈ 995 µM)
3 | Nc1nc2c(ncn2COC(CO)CO)c(=O)[nH]1 [GANCICLOVIR] | – | – | – | – | – | – | – | – | 3 µg/mL (≈ 11.8 µM) | – | – | – | 0.3 µg/mL (≈ 1.18 µM) | 0.8 µg/mL (≈ 3.13 µM) | –
4 | NC(=O)c1ncn([C@@H]2O[C@H](CO)[C@@H](O)[C@H]2O)n1 [RIBAVIRIN] | > 400 µg/mL | 40 µg/mL (≈ 164 µM) | > 400 µg/mL | 70 µg/mL (≈ 287 µM) | > 400 µg/mL | 150 µg/mL (≈ 614 µM) | – | 300 µg/mL (≈ 1230 µM) | – | – | – | – | – | – | –
5 | Nc1ncnc2c1ncn2[C@H]1C[C@@H](O)[C@@H](O)C1 | > 400 µg/mL | 100 µg/mL (≈ 425 µM) | > 200 µg/mL | > 100 µg/mL | > 200 µg/mL | > 200 µg/mL | 25 µg/mL (≈ 106 µM) | 70 µg/mL (≈ 298 µM) | 24 µg/mL (≈ 102 µM) | 47 µg/mL (≈ 200 µM) | 24 µg/mL (≈ 102 µM) | 110 µg/mL (≈ 468 µM) | 200 µg/mL (≈ 850 µM) | 200 µg/mL (≈ 850 µM) | 200 µg/mL (≈ 850 µM)
6 | Nc1nc(N)c2ncn([C@H]3C[C@@H](O)[C@@H](O)C3)c2n1 | > 400 µg/mL | 150 µg/mL (≈ 599 µM) | 200 µg/mL (≈ 799 µM) | > 150 µg/mL | > 200 µg/mL | > 200 µg/mL | 200 µg/mL (≈ 799 µM) | 100 µg/mL (≈ 400 µM) | 70 µg/mL (≈ 280 µM) | 89 µg/mL (≈ 356 µM) | 70 µg/mL (≈ 280 µM) | 139 µg/mL (≈ 555 µM) | 70 µg/mL (≈ 280 µM) | 70 µg/mL (≈ 280 µM) | 70 µg/mL (≈ 280 µM)
